TRPC4 act: TRPC4 (mouse) channel activation | Q9QUQ5 | HEK293 TRPC4beta/mu-opioid, Fluo4 calcium fluorescence; stronger effect = higher value | B-score at 10 µM | 310,000 tested, 0.49% active;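 active means B-score above 5 SD of library B-scores, and initial fluorescence ratio not above library mean plus 5 SD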;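 further: positive B-score marks a calcium rise read as TRPC4 activation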
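System: HEK293 cells stably co-expressing mouse TRPC4beta and mu-opioid receptor; Schedule: Fluo4 dye loading 45 min at room temperature, 110 s recording; Detection: Fluo4 fluorescence, kinetic; Evaluation: B-scored integrated calcium fluorescence ratio; Controls: buffer (low) and maximal DAMGO (high).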
TRPC4 PAM: allosterically enhances the mouse TRPC4 cation channel. Q9QUQ5. HEK293 TRPC4beta/mu-opioid, DAMGO EC20, Fluo-4 Ca2+ flux; stronger effect = higher value. B-score at 10 µM. 310,000 tested, 0.42% active. AID 2227;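 active means B-score of calcium response area above 5 SD of library B-scores, with initial fluorescence ratio within 5 SD of library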;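 further: B-score of integrated fluorescence ratio over time as area under calcium response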
TRPC4 block: blocks the mouse TRPC4 cation channel. Q9QUQ5. HEK293 TRPC4beta/mu-opioid, DAMGO-evoked Fluo4 calcium flux; stronger effect = lower value. B-score at 10 µM. 300,000 tested, 0.39% active. AID 2247;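 active means B-score over 3 SD under the library average, no early fluorescence shift, positive overall ratio signal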
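test system = HEK293 cells with stable TRPC4beta plus mu-opioid receptor expression | detection = Fluo4 Ca2+ flux fluorescence | read-out = integrated fluorescence ratio relative to baseline, converted to per-well B score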
TRPC6 inhibitor: mouse TRPC6 channel inhibition. Q61143. HEK293-TRPC6, membrane potential dye, ACh-evoked depolarization; stronger effect = lower value. B-score at 10 µM. 310,000 tested, 1.1% active. AID 2553;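 active means B-score under library mean minus 3 SD, initial fluorescence not abnormally high, positive integrated signal ratio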;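 further: B-score derived from integrated fluorescence ratio over the kinetic read; more negative B-score means stronger inhibition of depolarization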
Target sequence (Q61143 whole entry, looked up): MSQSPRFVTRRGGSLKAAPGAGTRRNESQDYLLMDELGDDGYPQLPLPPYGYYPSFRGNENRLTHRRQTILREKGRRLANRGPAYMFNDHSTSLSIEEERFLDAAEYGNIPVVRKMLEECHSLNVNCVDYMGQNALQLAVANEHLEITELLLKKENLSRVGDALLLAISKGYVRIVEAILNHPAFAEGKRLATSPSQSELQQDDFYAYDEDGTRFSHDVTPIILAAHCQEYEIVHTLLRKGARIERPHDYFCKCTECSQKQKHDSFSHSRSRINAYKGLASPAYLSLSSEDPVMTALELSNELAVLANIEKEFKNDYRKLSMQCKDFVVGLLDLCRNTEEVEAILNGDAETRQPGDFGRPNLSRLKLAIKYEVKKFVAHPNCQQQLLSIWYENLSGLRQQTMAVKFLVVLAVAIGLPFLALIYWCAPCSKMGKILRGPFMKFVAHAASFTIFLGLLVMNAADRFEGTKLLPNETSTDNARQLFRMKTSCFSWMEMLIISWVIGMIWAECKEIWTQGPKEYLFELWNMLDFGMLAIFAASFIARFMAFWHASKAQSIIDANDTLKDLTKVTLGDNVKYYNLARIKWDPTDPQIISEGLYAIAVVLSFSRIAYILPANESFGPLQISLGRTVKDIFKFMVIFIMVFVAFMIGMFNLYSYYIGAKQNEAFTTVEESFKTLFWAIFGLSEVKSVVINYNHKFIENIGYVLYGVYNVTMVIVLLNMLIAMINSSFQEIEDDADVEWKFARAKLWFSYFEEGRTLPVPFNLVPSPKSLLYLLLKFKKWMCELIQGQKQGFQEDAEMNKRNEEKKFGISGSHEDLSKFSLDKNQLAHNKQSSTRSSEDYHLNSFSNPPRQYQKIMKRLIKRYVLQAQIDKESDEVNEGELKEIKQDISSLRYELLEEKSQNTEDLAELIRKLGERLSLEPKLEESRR
TRPC6 activator: mouse TRPC6 channel activation; B-score at 10 µM; HEK293-TRPC6 membrane potential dye fluorescence; stronger effect = higher value; Q61143; 310,000 tested, 0.13% active;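 active means B-score of the integrated fluorescence ratio above library mean plus 3 SD, and starting fluorescence ratio within library mean plus 5 SD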;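 further: higher score means more depolarization so channel activation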
* = called active by the depositor; i = inactive; · = not tested or not shown. Rows were chosen to be rich in hits. Some 2.3% of all compounds tested hit in one or more screens of this group.

SMILES	TRPC4 act	TRPC4 PAM	TRPC4 block	TRPC6 inhibitor	TRPC6 activator
COc1c2ccoc2nc2c(OC)c(O)ccc12	i	i	i	i	i
Cc1cc(C)c(S(=O)(=O)NCc2cccs2)cc1C	i	13*	i	i	i
O=C(COc1cccnc1[N+](=O)[O-])NCCc1ccc(Cl)cc1Cl	i	i	i	i	i
Oc1c(Br)cc(Br)cc1C=Nc1ccc2[nH]ncc2c1	i	i	-7*	i	i
O=C(c1ccc(S(=O)(=O)Nc2ccccc2)cc1)N1CCCC(C(F)(F)F)C1 (stereo not drawn)	54*	i	i	i	i
CCC(=O)N1CCN(c2ccccc2NC(=O)COc2ccc(C(C)C)cc2)CC1	i	11*	i	i	i
O=C(Cn1nc(-c2ccccc2)ccc1=O)NCCN1CCN(Cc2ccccc2)CC1	i	19*	i	i	i
COc1ccccc1CCc1nnc(CCC(=O)NCCCOc2cccnc2)o1	i	i	-6*	i	i
CCCc1cc(NCCN(C)C)n2c(nc3ccccc32)c1C#N	i	i	i	i	i
Cc1ccc(C)c(Nc2ncnc(N)c2[N+](=O)[O-])c1	i	i	i	i	i
O=C(Nc1ccc(Oc2ccccc2)nc1)C1CCN(Cc2ccccc2)CC1	i	i	-6*	i	i
Cc1ccc(-n2cc(CNC(C)c3cnn(C)c3)c(-c3ccc(F)cc3)n2)cc1 (stereo not drawn)	233*	i	i	i	i
Brc1cccc(CNc2nc3ccccc3n2CCN2CCCCC2)c1	i	i	i	i	i
COc1cc(C(=O)NC(=S)NNC(=O)[C@H]2C[C@@H]2c2ccccc2)cc(OC)c1OC	160*	i	i	i	i
CN(C)CCCSc1nc(-c2ccccc2)nc2c1CCC2	i	16*	i	i	i
CN1C2CCC1CC(NC(=O)c1cc(Cl)cc3[nH]cnc13)C2 (stereo not drawn)	i	i	i	i	i
CN(Cc1ccccc1NCC(=O)Nc1ccccc1C#N)C1CCCCC1	i	i	-6*	i	i
CC(C)Sc1ccc([N+](=O)[O-])cc1C(=O)Nc1ccncc1	i	i	i	i	i
O=[N+]([O-])c1ccc(S(=O)(=O)NCCCc2ccccc2)cc1	i	57*	i	i	i
Cc1c(C(=O)N(Cc2cccs2)C2CCS(=O)(=O)C2)oc2ccccc12 (stereo not drawn)	67*	i	i	i	i
C=CCNC(=O)c1ccccc1NC(=O)C1CCN(S(=O)(=O)c2ccc(SC)cc2)CC1	i	i	i	i	i
CN(C)C(CNC(=O)C1CCN(S(=O)(=O)c2cccc(Cl)c2Cl)CC1)c1ccccc1 (stereo not drawn)	i	i	i	i	i
CCOC(=O)N1CCN(C2=Nc3cccc4cccc2c34)CC1	i	i	i	-7.43*	i
CCOc1ccccc1N(CC(=O)N1CCOCC1)S(=O)(=O)c1ccccc1	93*	i	-6*	i	i
O=C(CNC(=O)c1cccs1)NCC(=O)OCc1ccc(F)cc1	i	i	i	i	i
SMILES	TRPC4 act	TRPC4 PAM	TRPC4 block	TRPC6 inhibitor	TRPC6 activator
CC1CCN(C2=C(NS(=O)(=O)c3ccc(Br)cc3)C(=O)c3ccccc3C2=O)CC1	i	i	i	i	i
Brc1ccc(/C=N/Nc2ccc3ccccc3n2)cc1	i	i	i	i	i
COc1ccc(N2CCc3c(C)nc4c(OC)cc(OC)cc4c32)c(OC)c1	i	i	i	i	i
O=C(Nc1ccc(C2=NCCN2)cc1)c1ccc(Cl)c(C(=O)Nc2ccc(C3=NCCN3)cc2)c1	i	i	i	i	14.2*
CCN(C(=O)c1cccnc1SC)C12CC3CC(CC(C3)C1)C2	i	i	i	i	i
Cc1cc(C)c2c(=O)n(CC(=O)NCCCN3CCN(c4ccccc4F)CC3)sc2n1	i	i	-5*	i	i
O=C(/C=C/c1cccs1)NC(=S)NNC(=O)c1ccccc1O	47*	i	i	i	i
O=C(Cc1nc2ccccc2[nH]1)c1ccc([N+](=O)[O-])cc1	i	i	-6*	i	i
C/C(Cc1ccccc1)=N\NC(=O)CNC(=O)COc1cccc(C)c1	80*	i	i	i	i
Cc1ccc(OCCSc2nc(NC(C)C)nc(NC(C)C)n2)cc1	i	i	i	i	i
CCc1ccc(NC(=O)CSc2nc3ccccc3c(=O)n2CCCN2CCC(C)CC2)cc1	i	i	i	i	i
Cc1cc(C)n2nc(C(=O)OC(C)C(=O)c3ccccc3)nc2n1 (stereo not drawn)	i	i	i	i	i
O=C(OCCN1CCCCC1)c1ccccc1Br	i	i	i	i	i
Clc1ccc(-c2csc3ncnc(NCCN4CCOCC4)c23)cc1	i	i	-5*	i	i
O=C(Nc1ccc(Cc2ccncc2)cc1)c1cc([N+](=O)[O-])ccc1N1CCOCC1	i	i	i	i	i
COc1ccc(-c2c[n+]3c(n2-c2ccccc2)SCC3)cc1OC	i	i	i	i	i
COC(=O)CSc1nnc2n(C3CCCCC3)c(=O)c3c4c(sc3n12)CCCC4	i	i	-6*	i	i
CNCCCOc1cc(C)cc(C)c1C	153*	i	i	i	i
CC(=O)N1CCc2cc(N=NC3=C(O)CC(C)(C)CC3=O)ccc21	i	i	i	i	i
NC(=NC1CCCCC1)c1ccc(Cl)cc1	i	i	-5*	i	i
O=C(O)c1cnc(-c2ccccc2)nc1Sc1ccc(Cl)cc1Cl	i	i	-6*	i	i
CC(CN1CCCC(C(N)=O)C1)c1ccccc1 (stereo not drawn)	131*	i	i	i	i
Cc1ccc(-c2nn(-c3ccccc3)cc2CNCc2ccccc2)cc1	i	i	i	i	i
CC(C)(C)n1cnc2cc(NCc3ccc(Br)cc3)ccc21	i	25*	i	i	i

Bioassay records deposited in PubChem by Johns Hopkins Ion Channel Center.
